Here are results for one compound from ChEMBL document CHEMBL5608187, “Discovery of pyridoquinoxaline-based new P-gp inhibitors as coadjutant against Multi Drug Resistance in cancer” (Eur J Med Chem, 2024).

Active and inactive are the calls of the source. No cut-off for these calls is given here.

One data set has as its system HuP-T3. Kind of data set: Coadjutant activity against multidrug resistance in human Hup-T3 cells assessed as potentiation of vincristine-induced cell growth inhibition by measuring cell growth at 4 uM incubated for 72 hrs in presence of 0.02 to 20 uM vincristine by SiR-DNA/CellTox Green Dye based fluorescence analysis. Type of data set: functional. Also on record: scale not given: the % may be the effect or the level left. In a few lines: (§1)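 Growth by live-cell imaging: 500 cells/well plated with SiR-DNA and CellTox Green dye; serial dilutions in phenol-red-free complete medium added next day. Imaged at addition and at 72 h. Live cells = SiR-DNA nuclei minus CellTox-positive dead cells; percentage growth calculated. Three technical replicates; two-tailed t-test. Inhibitor paired with anticancer drug at fixed or scaled levels.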

For another data set, the system named is MeWo. Kind of data set: Coadjutant activity against multidrug resistance in human MeWo cells assessed as potentiation of vincristine-induced cell growth inhibition at 4 uM incubated for 72 hrs in presence of 0.02 to 20 uM vincristine by SiR-DNA/CellTox Green Dye based fluorescence analysis. Format: functional. A digest of the protocol:
as §1

Another data set deals with U-87 MG. Kind of data set: Cytotoxicity against human U-87 MG cells assessed as inhibition of cell growth at 4 uM incubated for 72 hrs by SiR-DNA/CellTox Green Dye based fluorescence analysis. Format: toxicity. As to conditions: u-87mg atcc. In a few lines: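 Single-agent control at 4 µM, no anticancer drug. 500 cells/well with SiR-DNA and CellTox Green; imaged at addition and 72 h. Live count = total nuclei minus dead cells, expressed as percent growth. Three technical replicates.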

As to `O=C(Nc1ccccc1)c1ccccc1OCc1nc2cc3cccnc3cc2nc1COc1ccccc1C(=O)Nc1ccccc1`, the figures for the Activity in the data set with HuP-T3 and in the data set with U-87 MG were 50% and “Non-Toxic”, respectively. Moreover, in the data set with MeWo, the result was Active.
